Inhibition and Activity data for 12 molecules are collected here from ChEMBL document CHEMBL1759946, “Proflavine derivatives as fluorescent imaging agents of amyloid deposits” (Bioorg Med Chem Lett, 2011).

Calls of active or inactive are those of the source. The calls are words filed in the database; no cut-off is given here.

System in the first experiment: not listed separately
In words: Inhibition of amyloid beta (1 to 40) fibril formation at 10 uM after 8 days by thioflavin T fluorescent dye assay.
Usually inhibition stands for the relative decrease from the control value, in per cent. `COc1ccc2c(c1)CN1c3ccc(OC)cc3CN2C1CCCCCCCN=[N+]=[N-]`: the inhibition result was “inactive”.

`C#CCNC(=O)CCCCC1CCSS1` (racemic): the inhibition entry is “inactive”.

System in a further experiment: not listed separately
In words: Inhibition of amyloid beta (1 to 40) fibril formation at 10 uM after 8 days by thioflavin T fluorescent dye assay. In outline:
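Compound at 10 µM was co-incubated for eight days with Aβ40 (50 µM) in the presence of thioflavin T. Dye fluorescence was read at 485 nm and expressed as percent of the control assay with Aβ40 alone.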
Take `C#CCNCCC(=O)Nc1ccc2cc3ccc(NC(C)=O)cc3nc2c1`: the inhibition came out at 50%. On to `C#CCOC(=O)Nc1ccc2cc3ccc(NC(C)=O)cc3nc2c1`, for which the inhibition result was “Active”. `CC(=O)Nc1ccc2cc3ccc(NC(=O)Cn4cc(CNC(=O)CCCCC5CCSS5)nn4)cc3nc2c1` (centres undefined) came in with an inhibition of 50%. For `COc1ccc2c(c1)CN1c3ccc(OC)cc3CN2C1CCCCCCCn1cc(CNCCC(=O)Nc2ccc3cc4ccc(NC(C)=O)cc4nc3c2)nn1`, the inhibition was 50%.

In turn, `CC(=O)Nc1ccc2cc3ccc(NC(=O)CCNC(=O)CCCCC4CCSS4)cc3nc2c1` (centres undefined) gave an inhibition of 50%. On to `CC(=O)Nc1ccc2cc3ccc(NC(=O)CN=[N+]=[N-])cc3nc2c1`, for which the inhibition came to 50%. Consider `COc1cc(/C=C/C(=O)CC(=O)/C=C/c2ccc(O)c(OC)c2)ccc1O`, for which the inhibition was 80%. Molecule `CC(=O)Nc1ccc2cc3ccc(NC(=O)CCN)cc3nc2c1` showed an inhibition of 50%. The same measure, in the same setting: under `COc1ccc2c(c1)CN1c3ccc(OC)cc3CN2C1CCCCCCCn1cc(COC(=O)Nc2ccc3cc4ccc(NC(C)=O)cc4nc3c2)nn1` stands 50%.

A further experiment is filed under the species Mus musculus. Description: Binding affinity to beta amyloid plaque in triple transgenic alzheimer disease mouse model hippocampus at 100 uM after 90 mins by fluorescence microscopy. In kind it is tissue-based. Put shortly: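 Plaque labeling was read from the compound's native fluorescence with fluorescein optics. Plaques were confirmed by thioflavin S staining of adjacent sections. Controls were age-matched wild-type sections, untreated sections and DAPI counterstain.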
Consider `COc1ccc2c(c1)CN1c3ccc(OC)cc3CN2C1CCCCCCCn1cc(CNCCC(=O)Nc2ccc3cc4ccc(NC(C)=O)cc4nc3c2)nn1`, for which the outcome was Active.

System in the next experiment: not listed separately
In words: Induction of amyloid beta 40 fibril disassembly at 1:2 compound:amyloid-beta ratio. In outline:
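Fresh preformed Aβ40 fibrils were incubated at 37 °C with compound at a compound/Aβ ratio of 1/2. Disassembly was followed by the change in thioflavin T fluorescence.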
On to `COc1cc(/C=C/C(=O)CC(=O)/C=C/c2ccc(O)c(OC)c2)ccc1O`, for which the Activity is 90%. In the case of `O=C(O)CCCCC1CCSS1` (centres undefined), the Activity worked out at 60%.
